pIC50: −log10 of the molar value. The source made the active and inactive calls. The rule behind the calls is not given here.
Tests used:
[1] = tested on: HeLa; experiment: Antiproliferative activity against HeLa (human cervix adenocarcinoma cells) in dark condition; assay type: functional, cell-based
Method in brief: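 Dark control on HeLa (F-12, 10% FCS, 37 °C, 5% CO2). 10^5 cells/well were seeded and, after 24 h, given phenol-red-free DMEM with various agent concentrations. No irradiation was applied, and compound was not washed out; cells were kept 24 h in complete F-12 with compound. Viability was by trypan blue; IC50 is the 50% drop in cell number relative to control cultures.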

[2] = species on record: Cavia porcellus; experiment: Skin Phototoxicity was tested on depilated Guinea Pigs (outbred Dunkin - Hartley strain) and erythema intensity was measured; Absent; assay type: functional, organism-based
[3] = tested on: HL-60; experiment: Antiproliferative activity against HL-60 (human promyelocytic leukemic cells) after exposure to UV light; assay type: functional, cell-based
Method in brief: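 HL-60 cells grown in RPMI 1640 with 15% heat-inactivated FCS at 37 °C, 5% CO2. 10^5 cells/well were incubated 24 h, then test agent was added at various concentrations in complete medium. After 1 h in the dark, cells received a UVA dose of 0.793 J cm^-2 (lamps emitting >90% at 365 nm) and were incubated 24 h more. Viability was read by trypan blue; IC50 is the 50% reduction in cell number versus control cultures.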

[4] = tested on: HL-60; experiment: Antiproliferative activity against HL-60 (human promyelocytic leukemic cells) in dark condition; assay type: functional, cell-based
[5] = tested on: HeLa; experiment: Antiproliferative activity against HeLa (human cervix adenocarcinoma cells) after exposure to UV light; assay type: functional, cell-based
Method in brief: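 HeLa cells grown in F-12 with 10% heat-inactivated FCS at 37 °C, 5% CO2. 10^5 cells/well were incubated 24 h, switched to phenol-red-free DMEM, and given various agent concentrations. After 1 h they were irradiated with UVA at 0.793 J cm^-2 (365 nm lamps). Drug medium was then removed, and cells were kept 24 h in complete F-12. Trypan blue counts gave IC50 versus control.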

pIC50 [1] | pIC50 [3] | pIC50 [4] | pIC50 [5] | SMILES | Erythema intensity [2]
< 4.70 | 4.89 | < 4.70 | 4.80 | COc1c2occ(C)c2cc2c3c(c(=O)oc12)CCCC3 | inactive
< 4.70 | – | < 4.70 | – | COc1c2occc2cc2ccc(=O)oc12 [METHOXSALEN] | –
< 4.70 | 6.02 | 4.80 | 6.17 | Cc1coc2c(OCCCN(C)C)c3oc(=O)c4c(c3cc12)CCCC4 | inactive
< 4.70 | < 4.70 | < 4.70 | < 4.70 | Cc1coc2c(O)c3oc(=O)c4ccccc4c3cc12 | inactive
< 4.70 | 4.77 | < 4.70 | 4.76 | Cc1coc2c(O)c3oc(=O)c4c(c3cc12)CCCC4 | inactive
< 4.70 | 4.93 | < 4.70 | < 4.70 | COc1c2occ(C)c2cc2c1oc(=O)c1ccccc12 | inactive
< 4.70 | 6.17 | 5.00 | 6.19 | Cc1coc2c(OCCCN(C)C)c3oc(=O)c4ccccc4c3cc12 | inactive

— ChEMBL document CHEMBL1145066, “Novel pyrone side tetracyclic psoralen derivatives: synthesis and photobiological evaluation” (J Med Chem, 2003)
